≈ marks a conversion by molar mass, not a printed value.
Tests used:
[1] = system: Staphylococcus aureus; test: Ratio of gatifloxacin MIC to compound MIC for quinolone-resistant Staphylococcus aureus CCARM 3505 after 24 hrs by two-fold serial dilution method; type: functional
[2] = system: Staphylococcus aureus; test: Ratio of gatifloxacin MIC to compound MIC for quinolone-resistant Staphylococcus aureus CCARM 3519 after 24 hrs by two-fold serial dilution method; type: functional
[3] = system: Staphylococcus aureus; test: Ratio of moxifloxacin MIC to compound MIC for quinolone-resistant Staphylococcus aureus CCARM 3519 after 24 hrs by two-fold serial dilution method; type: functional
[4] = system: Staphylococcus aureus; test: Ratio of norfloxacin MIC to compound MIC for methicillin-resistant Staphylococcus aureus CCARM 3506 after 24 hrs by two-fold serial dilution method; type: functional
[5] = system: Staphylococcus aureus; test: Antibacterial activity against Staphylococcus aureus 503 after 24 hrs by two-fold serial dilution method; type: functional; settings: Staphylococcus aureus, 503, 24 h
Procedure, shortened: (§1)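 Broth microdilution in Mueller-Hinton broth. Bacteria grown to mid-log phase, diluted 1000-fold, and inoculated at 10⁵ CFU/mL. Test compounds in DMSO, final DMSO not above 0.05%, final concentrations 64-0.5 µg/mL. Incubation 24 h at 37 °C, growth read as absorbance at 650 nm. MIC taken as the lowest concentration giving complete growth inhibition. Run three times.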

[6] = system: Staphylococcus aureus; test: Antibacterial activity against methicillin-resistant Staphylococcus aureus CCARM 3167 after 24 hrs by two-fold serial dilution method; type: functional; settings: CCARM 3167, 24 h; procedure, shortened: as §1
[7] = system: Streptococcus mutans; test: Antibacterial activity against Streptococcus mutans 3065 after 24 hrs by two-fold serial dilution method; type: functional; settings: Streptococcus mutans, 3065, 24 h
Procedure, shortened: (§2)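 Broth microdilution in Mueller-Hinton broth over final concentrations of 64–0.5. Bacteria were grown to mid-log phase and diluted 1000-fold, then inoculated at 10⁵ CFU/mL. Compounds were dissolved in DMSO, with final DMSO at most 0.05%. Plates were incubated 24 h at 37 °C and growth read as absorbance at 650 nm. MIC is the concentration giving complete growth inhibition. Three independent runs.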

[8] = system: Pseudomonas aeruginosa; test: Antibacterial activity against Pseudomonas aeruginosa 2004 after 24 hrs by two-fold serial dilution method; type: functional; settings: Pseudomonas aeruginosa, 2004, 24 h; procedure, shortened: as §2
[9] = system: Staphylococcus aureus; test: Antibacterial activity against quinolone-resistant Staphylococcus aureus CCARM 3505 after 24 hrs by two-fold serial dilution method; type: functional; settings: CCARM 3505, 24 h; procedure, shortened: as §1
[10] = system: Escherichia coli; test: Ratio of gatifloxacin MIC to compound MIC for Escherichia coli CCARM 1356 after 24 hrs by two-fold serial dilution method; type: functional
[11] = system: Escherichia coli; test: Antibacterial activity against Escherichia coli CCARM 1356 after 24 hrs by two-fold serial dilution method; type: functional; settings: CCARM 1356, 24 h; procedure, shortened: as §2
[12] = system: Staphylococcus aureus; test: Antibacterial activity against Staphylococcus aureus RN4220 after 24 hrs by two-fold serial dilution method; type: functional; settings: RN4220, 24 h; procedure, shortened: as §1
[13] = system: Staphylococcus aureus; test: Antibacterial activity against quinolone-resistant Staphylococcus aureus CCARM 3519 after 24 hrs by two-fold serial dilution method; type: functional; settings: CCARM 3519, 24 h; procedure, shortened: as §1
[14] = system: Staphylococcus aureus; test: Antibacterial activity against Staphylococcus aureus 209 after 24 hrs by two-fold serial dilution method; type: functional; settings: Staphylococcus aureus, 209, 24 h; procedure, shortened: as §1
[15] = system: Escherichia coli; test: Antibacterial activity against Escherichia coli KCTC 1924 after 24 hrs by two-fold serial dilution method; type: functional; settings: KCTC 1924, 24 h; procedure, shortened: as §2
[16] = system: Mus musculus; test: Antiinflammatory activity in mouse assessed as inhibition of xylene-induced ear edema at 50 mg/kg, ip administered 30 mins before xylene challenge relative to control; type: functional
Procedure, shortened: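 Mice received compound freshly dissolved in DMSO, 50 mg/kg ip at 0.05 mL/20 g body weight; vehicle controls got DMSO alone. After 30 min, 20 µL xylene was applied to the right ear. After a further 30 min, 7 mm plugs were cut from treated and untreated ears and edema taken as their weight difference. Result is % edema reduction versus vehicle controls.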

[17] = system: Pseudomonas aeruginosa; test: Antibacterial activity against Pseudomonas aeruginosa 2742 after 24 hrs by two-fold serial dilution method; type: functional; settings: Pseudomonas aeruginosa, 2742, 24 h; procedure, shortened: as §2
[18] = system: Staphylococcus aureus; test: Antibacterial activity against methicillin-resistant Staphylococcus aureus CCARM 3506 after 24 hrs by two-fold serial dilution method; type: functional; settings: CCARM 3506, 24 h; procedure, shortened: as §1
[19] = system: Staphylococcus aureus; test: Ratio of oxacillin MIC to compound MIC for methicillin-resistant Staphylococcus aureus CCARM 3506 after 24 hrs by two-fold serial dilution method; type: functional
[20] = system: Staphylococcus aureus; test: Ratio of moxifloxacin MIC to compound MIC for quinolone-resistant Staphylococcus aureus CCARM 3505 after 24 hrs by two-fold serial dilution method; type: functional
[21] = system: Salmonella typhimurium; test: Antibacterial activity against Salmonella typhimurium 2421 after 24 hrs by two-fold serial dilution method; type: functional, Salmonella enterica subsp. enterica serovar Typhimurium; settings: Salmonella enterica, 2421, 24 h; procedure, shortened: as §2
[22] = system: Candida albicans; test: Antifungal activity against Candida albicans 7535 by two-fold serial dilution method; type: functional
[23] = system: Escherichia coli; test: Ratio of moxifloxacin MIC to compound MIC for Escherichia coli CCARM 1356 after 24 hrs by two-fold serial dilution method; type: functional

SMILES | Ratio [1] | Ratio [2] | Ratio [3] | MIC [5] [µg/mL] | MIC [6] [µg/mL] | MIC [7] [µg/mL] | MIC [8] [µg/mL] | MIC [9] [µg/mL] | MIC [11] [µg/mL] | MIC [12] [µg/mL] | MIC [13] [µg/mL] | MIC [14] [µg/mL] | MIC [15] [µg/mL] | inhibition in vivo at 50 mg/kg [16] [%] | MIC [17] [µg/mL] | MIC [18] [µg/mL] | Ratio [20] | MIC [21] [µg/mL] | MIC [22] [µg/mL] | Ratio [23] | also measured
N=C(N)N/N=C/c1cn(-c2ccc([N+](=O)[O-])cc2[N+](=O)[O-])nc1-c1cccc(Br)c1 | 4 | 2 | 2 | 2 (≈ 4.23 µM) | 1 (≈ 2.11 µM) | 4 (≈ 8.45 µM) | > 64 | 2 (≈ 4.23 µM) | 4 (≈ 8.45 µM) | 1 (≈ 2.11 µM) | 2 (≈ 4.23 µM) | 2 (≈ 4.23 µM) | 2 (≈ 4.23 µM) | 81.7 | > 64 | 1 (≈ 2.11 µM) | 2 | 4 (≈ 8.45 µM) | 1 (≈ 2.11 µM) |  | Ratio [4]: 4; Ratio [10]: 4; Ratio [19]: 64
N=C(N)N/N=C/c1cn(-c2ccc([N+](=O)[O-])cc2[N+](=O)[O-])nc1-c1ccc(F)cc1 |  |  |  | 4 (≈ 9.7 µM) | 4 (≈ 9.7 µM) | 8 (≈ 19.4 µM) | > 64 | 4 (≈ 9.7 µM) | 8 (≈ 19.4 µM) | 4 (≈ 9.7 µM) | 4 (≈ 9.7 µM) | 4 (≈ 9.7 µM) | 4 (≈ 9.7 µM) | 61.9 | > 64 | 4 (≈ 9.7 µM) |  | 8 (≈ 19.4 µM) | 2 (≈ 4.85 µM) | 16 | 
N=C(N)N/N=C/c1cn(-c2ccc([N+](=O)[O-])cc2[N+](=O)[O-])nc1-c1ccc(Cl)cc1 | 4 | 2 | 2 | 2 (≈ 4.66 µM) | 2 (≈ 4.66 µM) | 4 (≈ 9.33 µM) | > 64 | 2 (≈ 4.66 µM) | 8 (≈ 18.7 µM) | 2 (≈ 4.66 µM) | 2 (≈ 4.66 µM) | 2 (≈ 4.66 µM) | 2 (≈ 4.66 µM) | 71.5 | > 64 | 2 (≈ 4.66 µM) | 2 | 4 (≈ 9.33 µM) | 2 (≈ 4.66 µM) | 16 | 
N=C(N)N/N=C/c1cn(-c2ccc([N+](=O)[O-])cc2[N+](=O)[O-])nc1-c1cccc(Cl)c1 | 4 | 2 | 2 | 2 (≈ 4.66 µM) | 2 (≈ 4.66 µM) | 4 (≈ 9.33 µM) | > 64 | 2 (≈ 4.66 µM) | 4 (≈ 9.33 µM) | 1 (≈ 2.33 µM) | 2 (≈ 4.66 µM) | 2 (≈ 4.66 µM) | 2 (≈ 4.66 µM) | 82.4 | > 64 | 1 (≈ 2.33 µM) | 2 | 4 (≈ 9.33 µM) | 1 (≈ 2.33 µM) |  | Ratio [4]: 4; Ratio [10]: 4; Ratio [19]: 64
N=C(N)N/N=C/c1cn(-c2ccc([N+](=O)[O-])cc2[N+](=O)[O-])nc1-c1ccc(Br)cc1 | 4 |  | 2 | 2 (≈ 4.23 µM) | 2 (≈ 4.23 µM) | 2 (≈ 4.23 µM) | > 64 | 2 (≈ 4.23 µM) | 4 (≈ 8.45 µM) | 2 (≈ 4.23 µM) | 2 (≈ 4.23 µM) | 2 (≈ 4.23 µM) | 2 (≈ 4.23 µM) | 69.6 | > 64 | 1 (≈ 2.11 µM) |  | 4 (≈ 8.45 µM) | 1 (≈ 2.11 µM) |  | Ratio [10]: 4; Ratio [19]: 64
N=C(N)N/N=C/c1cn(-c2ccc([N+](=O)[O-])cc2[N+](=O)[O-])nc1-c1ccc(Cl)cc1Cl | 4 | 2 |  | 2 (≈ 4.32 µM) | 2 (≈ 4.32 µM) | 4 (≈ 8.63 µM) | > 64 | 2 (≈ 4.32 µM) | 8 (≈ 17.3 µM) | 2 (≈ 4.32 µM) | 2 (≈ 4.32 µM) | 2 (≈ 4.32 µM) | 2 (≈ 4.32 µM) | 61.9 | > 64 | 2 (≈ 4.32 µM) | 2 | 8 (≈ 17.3 µM) | 2 (≈ 4.32 µM) | 16 | 
Cc1ccc(-c2nn(-c3ccc([N+](=O)[O-])cc3[N+](=O)[O-])cc2/C=N/NC(=N)N)c(C)c1 |  |  |  | 4 (≈ 9.47 µM) | 2 (≈ 4.73 µM) | 4 (≈ 9.47 µM) | > 64 | 2 (≈ 4.73 µM) | 8 (≈ 18.9 µM) | 2 (≈ 4.73 µM) | 4 (≈ 9.47 µM) | 4 (≈ 9.47 µM) | 2 (≈ 4.73 µM) | 79.6 | > 64 | 2 (≈ 4.73 µM) |  | 8 (≈ 18.9 µM) | 2 (≈ 4.73 µM) | 16 | 
Cc1ccc(-c2nn(-c3ccc([N+](=O)[O-])cc3[N+](=O)[O-])cc2/C=N/NC(=N)N)cc1 |  | 2 | 2 | 2 (≈ 4.9 µM) | 2 (≈ 4.9 µM) | 4 (≈ 9.79 µM) | > 64 | 2 (≈ 4.9 µM) | 4 (≈ 9.79 µM) | 2 (≈ 4.9 µM) | 2 (≈ 4.9 µM) | 2 (≈ 4.9 µM) | 2 (≈ 4.9 µM) | 87.4 | > 64 | 2 (≈ 4.9 µM) | 2 | 4 (≈ 9.79 µM) | 2 (≈ 4.9 µM) |  | 
Cc1ccc(-c2nn(-c3ccccc3)cc2/C=N/NC(=N)N)cc1 |  |  |  | 4 (≈ 12.6 µM) | 2 (≈ 6.28 µM) | 8 (≈ 25.1 µM) | 16 (≈ 50.3 µM) | 4 (≈ 12.6 µM) | 8 (≈ 25.1 µM) | 2 (≈ 6.28 µM) | 4 (≈ 12.6 µM) | 4 (≈ 12.6 µM) | 2 (≈ 6.28 µM) | 86.5 | 32 (≈ 101 µM) | 2 (≈ 6.28 µM) |  | 8 (≈ 25.1 µM) | 2 (≈ 6.28 µM) | 16 | 
COc1ccc(-c2nn(-c3ccc([N+](=O)[O-])cc3[N+](=O)[O-])cc2/C=N/NC(=N)N)cc1 |  |  |  | 4 (≈ 9.43 µM) | 4 (≈ 9.43 µM) | 8 (≈ 18.9 µM) | > 64 | 4 (≈ 9.43 µM) | 8 (≈ 18.9 µM) | 4 (≈ 9.43 µM) | 4 (≈ 9.43 µM) | 4 (≈ 9.43 µM) | 4 (≈ 9.43 µM) | 86.5 | > 64 | 2 (≈ 4.71 µM) |  | 8 (≈ 18.9 µM) | 2 (≈ 4.71 µM) | 16 | 
COc1cccc(-c2nn(-c3ccc([N+](=O)[O-])cc3[N+](=O)[O-])cc2/C=N/NC(=N)N)c1 |  |  |  | 4 (≈ 9.43 µM) | 4 (≈ 9.43 µM) | 8 (≈ 18.9 µM) | > 64 | 4 (≈ 9.43 µM) | 8 (≈ 18.9 µM) | 4 (≈ 9.43 µM) | 4 (≈ 9.43 µM) | 4 (≈ 9.43 µM) | 4 (≈ 9.43 µM) | 67.3 | > 64 | 2 (≈ 4.71 µM) |  | 8 (≈ 18.9 µM) | 2 (≈ 4.71 µM) | 16 | 
Cc1cccc(-c2nn(-c3ccc([N+](=O)[O-])cc3[N+](=O)[O-])cc2/C=N/NC(=N)N)c1 |  |  |  | 2 (≈ 4.9 µM) | 2 (≈ 4.9 µM) | 4 (≈ 9.79 µM) | > 64 | 2 (≈ 4.9 µM) | 8 (≈ 19.6 µM) | 2 (≈ 4.9 µM) | 4 (≈ 9.79 µM) | 2 (≈ 4.9 µM) | 2 (≈ 4.9 µM) | 76.9 | > 64 | 2 (≈ 4.9 µM) |  | 8 (≈ 19.6 µM) | 2 (≈ 4.9 µM) | 16 | 
N=C(N)N/N=C/c1cn(-c2ccccc2)nc1-c1ccc(Cl)cc1 |  |  |  | > 64 | > 64 | > 64 | > 64 | > 64 | > 64 | 16 (≈ 47.2 µM) | > 64 | > 64 | > 64 | 46 | > 64 | > 64 |  | > 64 | > 64 |  | 

— ChEMBL document CHEMBL3627681, “Synthesis and biological evaluation of 1,3-diaryl pyrazole derivatives as potential antibacterial and anti-inflammatory agents” (2015)
